Data taken from publication PMC4216218 (Journal of Medicinal Chemistry, 2014).
Values joined by “and” are separate entries in the source; they are usually repeats but may differ in a detail not shown here. Equal values may be shown once.

Legend:
human factor XIa = human factor XIa (Homo sapiens, UniProt P03951); test: Fluorescence-based binding affinity, intrinsic tryptophan fluorescence; details: pH 7.4, 37 °C
Summary of the method: (§1)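 Human plasma factor XI or factor XIa (105 nM) was titrated at 37 °C with aliquots of 200–250 μM aqueous ligand in 50 mM Tris-HCl pH 7.4, 150 mM NaCl, 0.1% PEG8000. Intrinsic tryptophan fluorescence (λEX 280 nm) was followed. ΔF/F0 versus ligand concentration was fitted to a quadratic binding equation for KD and ΔFMAX.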

DEGR-factor XIa = DEGR-factor XIa (Homo sapiens, UniProt P03951); test: Fluorescence-based binding affinity, dansyl fluorescence; details: saturating ligand, λEX 345 nm
factor XI (zymogen) = factor XI (zymogen) (Homo sapiens, UniProt P03951); type: binding; details: intrinsic tryptophan fluorescence, pH 7.4, 37 °C
Summary of the method: as §1

DEGR-FXIa = DEGR-FXIa (Homo sapiens, UniProt P03951); test: Salt dependence of affinity of DEGR-FXIa; type: binding
Summary of the method: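 DEGR-factor XIa (250 nM) was titrated with ligand solutions at 37 °C in 50 mM Tris-HCl pH 7.4, 0.1% PEG8000, at 25, 50, 100 or 150 mM NaCl. Dansyl fluorescence was read at 547 nm (excitation 345 nm), and a quadratic fit gave KD,obs. […] At least two experiments were run.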

Chain of DEGR-FXIa (P03951 19-387 limits assumed): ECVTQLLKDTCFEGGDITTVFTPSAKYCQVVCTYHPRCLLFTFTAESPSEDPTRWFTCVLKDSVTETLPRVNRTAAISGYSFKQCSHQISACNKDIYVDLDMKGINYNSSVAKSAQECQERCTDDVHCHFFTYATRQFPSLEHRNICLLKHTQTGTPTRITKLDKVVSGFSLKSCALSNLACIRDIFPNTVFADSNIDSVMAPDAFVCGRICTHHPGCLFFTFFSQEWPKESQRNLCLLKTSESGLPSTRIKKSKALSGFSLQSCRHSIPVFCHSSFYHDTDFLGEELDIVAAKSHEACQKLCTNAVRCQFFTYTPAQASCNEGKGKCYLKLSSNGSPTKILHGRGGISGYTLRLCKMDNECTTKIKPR
Chain of DEGR-FXIa (P03951 388-625 limits assumed): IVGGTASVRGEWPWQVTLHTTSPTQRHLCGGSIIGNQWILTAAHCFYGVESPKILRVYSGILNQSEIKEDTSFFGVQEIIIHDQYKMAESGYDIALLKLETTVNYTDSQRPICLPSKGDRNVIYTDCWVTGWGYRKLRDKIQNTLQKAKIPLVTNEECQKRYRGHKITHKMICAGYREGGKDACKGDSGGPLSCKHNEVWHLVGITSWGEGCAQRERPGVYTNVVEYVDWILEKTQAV
Chain of human factor XIa (P03951 19-387 limits assumed): as the sequence (P03951 19-387 limits assumed) above
Chain of human factor XIa (P03951 388-625 limits assumed): as the sequence (P03951 388-625 limits assumed) above
Chain of DEGR-factor XIa (P03951 19-387 limits assumed): as the sequence (P03951 19-387 limits assumed) above
Chain of DEGR-factor XIa (P03951 388-625 limits assumed): as the sequence (P03951 388-625 limits assumed) above
Chain of factor XI (zymogen) (P03951 19-625): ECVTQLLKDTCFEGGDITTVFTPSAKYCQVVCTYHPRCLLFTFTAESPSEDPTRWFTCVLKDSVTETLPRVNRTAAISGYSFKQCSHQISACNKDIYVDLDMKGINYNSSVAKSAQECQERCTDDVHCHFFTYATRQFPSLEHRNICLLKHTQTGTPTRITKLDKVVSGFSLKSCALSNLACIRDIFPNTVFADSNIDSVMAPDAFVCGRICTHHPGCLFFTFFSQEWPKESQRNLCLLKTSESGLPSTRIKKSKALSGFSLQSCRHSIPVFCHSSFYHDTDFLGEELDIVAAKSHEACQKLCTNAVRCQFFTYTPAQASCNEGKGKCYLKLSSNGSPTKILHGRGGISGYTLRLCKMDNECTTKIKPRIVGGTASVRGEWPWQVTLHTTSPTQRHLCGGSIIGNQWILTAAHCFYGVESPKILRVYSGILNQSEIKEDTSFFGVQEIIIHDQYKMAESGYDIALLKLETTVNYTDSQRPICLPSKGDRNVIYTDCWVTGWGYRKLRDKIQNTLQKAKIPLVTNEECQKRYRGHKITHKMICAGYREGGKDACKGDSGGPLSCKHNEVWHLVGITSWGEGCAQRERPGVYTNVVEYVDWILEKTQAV

Kd (human factor XIa): 900 ± 200 nM
ΔFMAX (human factor XIa): –68 ± 2%
blue-shift of emission wavelength of DEGR-FXIa (DEGR-factor XIa): ~3 nm
Kd (factor XI (zymogen)): 1800 ± 400 nM
Z (number of ion-pairs formed) (DEGR-FXIa; pH 7.4, 37 °C): 0.64 ± 0.04
intercept of log KD,obs versus log[Na] (DEGR-FXIa; pH 7.4, 37 °C): –5.00 ± 0.04
slope of log KD,obs versus log[Na] (DEGR-FXIa; pH 7.4, 37 °C): 0.52 ± 0.03
ΔG0NI (binding energy due to nonionic forces) (DEGR-FXIa; pH 7.4, 37 °C): 7.08 kcal/mol and 7.1 ± 0.02 kcal/mol
ΔG0NI (nonionic binding energy contribution to the total) (DEGR-FXIa; pH 7.4, 37 °C): 90.5%
ΔG0I (binding energy due to ionic forces) (DEGR-FXIa; pH 7.4, I 0.15): 0.75 kcal/mol
Kd (DEGR-FXIa; read-out: KD,NI (nonionic affinity), dissociation constant at [Na+] = 1 M): 10100 ± 400 nM
Substance: heparin octasaccharide [H8]
